{"source": "paper PMC6893110", "about": "(Molecular imaging and biology, 2020)", "key": {"[1]": {"test_system": "MCF-7 tumor xenografts", "test": "In vivo tracer dilution", "set-up": "species or system athymic nude mice", "details": "for reduction of [^124I]IPAG tumor uptake: 100-fold excess of IPAG", "how_it_was_run": "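MCF7-xenografted athymic nude mice (estradiol-supplemented, 100–300 mm³ tumors) got KI i.p. 1 h before i.v. co-injection. […] Mice were euthanised at 24, 48 or 72 h and organs weighed and gamma-counted. %ID/g was decay- and background-corrected.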"}, "[2]": {"test_system": "LNCaP tumors", "test": "PET imaging blocking study in LNCaP tumor-bearing mice", "format": "in vivo, athymic nude mice", "details": "100-fold excess of cold IPAG co-injected with [^124I]IPAG", "how_it_was_run": "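LNCaP cells (5×10^6 in 1:1 Matrigel/medium) were grown s.c. on the hind limb of athymic nude mice for 3–5 weeks. Mice got 0.1% KI i.p. 1 h before i.v. tracer (200 μCi in 150 μL 0.5% ethanol/saline) co-injected with 100-fold excess unlabeled IPAG. Under 2% isoflurane, mice were imaged by microPET at 4, 24 and 72 h. %ID/g came from regions of interest drawn on the PET images.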"}, "[3]": {"test_system": "MCF7 tumor xenografts", "test": "PET imaging of [^124I]IPAG in MCF7 tumor-bearing mice", "format": "in vivo, athymic nude mice", "how_it_was_run": "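Female athymic nude mice (n=5) carried estradiol-supported s.c. MCF7 xenografts on the right forelimb (100–300 mm³). They got 0.1% KI i.p. 1 h before i.v. tracer (200 μCi, 7.4 MBq, in 150 μL 0.5% ethanol/saline). Mice were anaesthetised with 2% isoflurane in air for 15 min and scanned by microPET at serial times up to 144 h post-injection. Images were read visually and tumor maximum pixel values recorded.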"}, "[4]": {"test": "Solubility of IPAG in assay media", "format": "physicochemical", "details": "in both cell media and PBS"}, "[5]": {"molecular_target": "S1R", "details": "read-out: Kd for S1R; binding to S1R; no reference given; cited from earlier work"}, "[6]": {"molecular_target": "S1R (Homo sapiens, UniProt Q99720)", "sequence (Q99720 whole entry)": "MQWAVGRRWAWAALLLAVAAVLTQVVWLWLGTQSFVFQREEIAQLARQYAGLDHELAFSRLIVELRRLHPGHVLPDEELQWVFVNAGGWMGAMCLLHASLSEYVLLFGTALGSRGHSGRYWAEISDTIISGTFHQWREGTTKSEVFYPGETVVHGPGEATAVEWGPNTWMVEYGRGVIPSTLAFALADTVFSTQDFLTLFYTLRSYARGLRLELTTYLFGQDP", "format": "binding"}, "[7]": {"test_system": "MCF7 tumors", "test": "Ex vivo biodistribution of [^124I]IPAG in MCF7 tumor-bearing mice", "set-up": "species or system athymic nude mice", "details": "n = 5", "how_it_was_run": "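Female athymic nude mice (6–8 wk) got s.c. 17β-estradiol pellets (0.75 mg) 72 h before s.c. forelimb implant of 1×10^7 MCF7 cells in 1:1 Matrigel/medium. Tumors were 100–300 mm³. Mice got 0.1% KI i.p. 1 h before i.v. tracer (20–30 μCi in 5% ethanol/0.9% saline) and were euthanised by CO₂ at 4, 24, 48 or 72 h. Organs were weighed and gamma-counted, with background and decay correction. Injected dose was taken from syringe activity before and after injection. Results are %ID/g, mean and SD.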"}}, "data": [{"smiles": "N=C(Nc1ccc(I)cc1)NC1C2CC3CC(C2)CC1C3", "note": "(stereo not shown) [IPAG, 1-(4-iodophenyl)-3-(2-adamantyl)guanidine]", "values": [{"measurement": "reduction of [^124I]IPAG tumor uptake", "setting": "[1]; 24 h", "result": 81.14, "unit": "%"}, {"measurement": "reduction of [^124I]IPAG tumor uptake", "setting": "[1]; 48 h", "result": 88.74, "unit": "%"}, {"measurement": "calculated %ID/g values (PET ROI) versus [^124I]IPAG alone", "setting": "[2]", "result": "significantly lower"}, {"measurement": "clearance time from background organs", "setting": "[3]; PET imaging, mice", "result": "around 24 h"}, {"measurement": "solubility", "setting": "[4]", "result": "poor solubility"}, {"measurement": "Kd", "setting": "[5]", "result": 9, "unit": "nM"}, {"measurement": "IC50", "setting": "[6]", "result": "4.7 to 14.1", "unit": "nM"}, {"measurement": "inhibitory constants in vitro", "setting": "[6]; competition against radioiodinated IPAG, sigma-1", "result": "nanomolar"}]}, {"smiles": "N=C(Nc1ccc([124I])cc1)NC1C2CC3CC(C2)CC1C3", "note": "(stereo not shown) [[^124I]IPAG, I-124 labeled 1-(4-iodophenyl)-3-(2-adamantyl)guanidine]", "values": [{"measurement": "uptake at extended time post injection (PET imaging)", "setting": "[3]; 144 h post injection", "result": "~ 0.17 % ID/g"}, {"measurement": "%ID/g uptake in MCF7 tumors", "setting": "[7]; 4 h post i.v. injection", "result": "1.53 ± 0.27", "unit": "%ID/g"}, {"measurement": "%ID/g uptake in MCF7 tumors", "setting": "[7]; 24 h post i.v. injection", "result": "1.09 ± 0.24", "unit": "%ID/g"}, {"measurement": "%ID/g uptake in MCF7 tumors", "setting": "[7]; 48 h post i.v. injection", "result": "0.94 ± 0.23", "unit": "%ID/g"}]}, {"smiles": "O=C(CCCN1CCC(O)(c2ccc(Cl)cc2)CC1)c1ccc(F)cc1", "note": "[haloperidol]", "values": [{"measurement": "inhibition of [^124I]IPAG uptake in tumor", "setting": "[1]; 3.5-fold excess of haloperidol i.v. with tracer, 72 h p.i.", "result": "about 3 fold"}]}]}
